Screens as filed in PubChem.
Hits are enriched below; roughly 3% of the tested compounds scored in any of these assays.
M4 antag: CHRM4 antagonism in calcium assay; CHO-hM4 cells, ACh EC80, Fluo-8 calcium fluorescence; AID 624125; actives 0.73% (n = 360,000); P08173; inhibition, % at 3 µM;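 active = inhibition above its plate's cutoff, the mean inhibition of sample wells plus 3 SD, cut at about 27% in these data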;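 also: 0% = acetylcholine EC80 with DMSO and 100% = DMSO without agonist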
Target sequence (P08173 whole entry, looked up): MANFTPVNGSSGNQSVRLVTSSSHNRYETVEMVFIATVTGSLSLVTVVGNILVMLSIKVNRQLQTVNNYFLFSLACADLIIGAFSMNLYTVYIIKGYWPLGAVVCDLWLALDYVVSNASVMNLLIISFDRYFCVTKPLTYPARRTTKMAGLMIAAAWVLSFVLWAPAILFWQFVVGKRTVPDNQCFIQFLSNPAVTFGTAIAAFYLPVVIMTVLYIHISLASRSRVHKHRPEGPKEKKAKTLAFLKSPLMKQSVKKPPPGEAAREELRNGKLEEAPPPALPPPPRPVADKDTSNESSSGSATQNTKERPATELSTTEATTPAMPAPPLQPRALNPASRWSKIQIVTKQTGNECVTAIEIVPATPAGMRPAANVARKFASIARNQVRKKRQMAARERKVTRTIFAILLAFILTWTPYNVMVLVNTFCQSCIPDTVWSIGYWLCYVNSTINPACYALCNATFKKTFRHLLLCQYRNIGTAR
M4 PAM: potentiates acetylcholine response at human M4 receptor; P08173; CHO-K1 hM4/Gqi5, Fluo-8 calcium fluorescence, ACh EC20; 0% = ACh EC20, 100% = maximal ACh; activation, % at 3 µM; actives 0.4% (n = 360,000);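 active = activation above its plate's cutoff, the mean activation of sample wells plus 3 SD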
TAAR1 agonist: agonists of human TAAR1; Q96RJ0; actives 0.99% (n = 360,000); activation, % at 3 µM; CHO RD-HGA16 TAAR1, Fluo-8 calcium fluorescence; vehicle wells 0%, saturating PEA agonist 100%;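 active = activation above the mean activation of all test compounds in the run plus 3 SD, cut at about 38% in these data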
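Test system: RD-HGA16 (CHO) cells co-expressing Gα16 and hTAAR1 / Benchmarks: DMSO vehicle as 0%, PEA at EC100 as 100% / Repeats: no replicates (n 1) / Measure: % activation from peak over basal fluorescence ratio, DMSO-to-PEA scaled / Timing: 17-24 h plating, Fluo-8 75 min 37 °C, 30 min RT / Technique: kinetic Fluo-8 calcium fluorescence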
CHRM4 agonist: CHRM4 agonism in calcium assay; P08173; CHO-K1 hM4/Gqi5, Fluo-8 calcium fluorescence; vehicle 0%, full acetylcholine response 100%; activation, % at 3 µM; actives 0.14% (n = 360,000); AID 624127;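 active = activation above the run mean over all test wells plus 3 SD, cut at about 32% in these data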;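 also: peak over basal fluorescence ratio per well then scaled between controls; 0% = DMSO wells and 100% = acetylcholine at EC100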
TAAR1 antag: human TAAR1 antagonism. actives 1.5% (n = 360,000). inhibition, % at 3 µM. CHO RD-HGA16 TAAR1, Fluo-8 calcium fluorescence, antagonist;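 active = inhibition above a per-plate cutoff, the mean inhibition of test compounds on that plate plus 3 SD, cut at about 49% in these data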;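 also: 0% = DMSO plus EC80 beta-PEA response and 100% = DMSO alone without agonist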
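Material: CHO RD-HGA16 cells bearing hTAAR1; compound dosing: one-point dosing, 3 µM nominal final; schedule: dye loading 75 min at 37 °C, then 30 min room temperature; measured by: calcium fluorescence with Fluo-8; control set: vehicle and agonist controls; replication: n of 1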
Starred values were filed as active, the others as inactive; nt = no result given.

SMILES	M4 antag	M4 PAM	TAAR1 agonist	CHRM4 agonist	TAAR1 antag
Cc1cc2nc(-c3ccccc3)c(CC(C)(C)C)n2c(C)c1Br	-32	2	-1	-1	-39
N#C/C(=C\Nc1ccc2c(c1)OCCO2)C(=O)NCc1ccco1	2	-14	-2	0	0
CCCCNc1c(-c2cccc(-c3ccc(OC)cc3)c2)nc2ccc(C)cn12	52*	-14	12	22	81*
O=C1Nc2c(Cl)cc(Cl)cc2C12Nc1ccccc1S2 (configuration not stated)	nt	nt	-1	nt	-3
COC(=O)[C@]12C[C@H](CC(=O)NCCCCc3ccccc3)C(=O)N(Cc3ccccc3)C1=C[C@H](C(C)(C)C)O[C@@H]2C	nt	nt	2	nt	-30
CCCCOC(=O)Nc1ccc2c(C)cc(=O)oc2c1	-10	30*	7	0	0
CCOC(=O)c1ccccc1NC(=O)COC(=O)CSc1ccccc1	-4	21*	0	0	-30
COc1ccc(N(Cc2cc3cc(OC)ccc3[nH]c2=O)S(=O)(=O)c2ccc(NC(C)=O)cc2)cc1	23	-8	29	23	58*
O=C(CN1CCCC1)N1c2ccccc2Sc2ccccc21	61*	-25	-1	0	13
COc1ccc(CCNc2ncnc3sccc23)cc1OC	40*	-24	11	21	32
CC(C)(C)c1cc(C(=O)Nc2ccc(F)cc2)n(Cc2ccc(F)cc2)n1	8	-14	2	7	65*
O=C1c2cccc3c([N+](=O)[O-])ccc(c23)C(=O)N1c1ccc(Cl)cn1	32*	-13	2	4	71*
Cn1cc(C(=O)c2cccc(Cl)c2)cc1C#N	6	26*	3	6	9
CS(=O)(=O)c1ccc(OCCCN2CCC(C(O)(c3ccccc3)c3ccccc3)CC2)cc1	nt	nt	14	nt	22
COCCCNC(=O)C[C@H]1C[C@@]2(C(=O)OC)C(=C[C@H](COCc3ccccc3)O[C@@H]2C)N(CCC2=CCCCC2)C1=O	nt	nt	-2	nt	-39
O=C(c1ccc2c(c1)OCO2)C1CCCN(Cc2ccc(OC(F)F)cc2)C1 (configuration not stated)	33*	-15	-1	9	2
N#Cc1c(N)nc2c(c1-c1ccccc1)CCCC2	12	10	41*	-1	-16
N=C(N)SCc1cn(-c2ccccc2)nc1-c1ccc(Br)cc1	16	1	79*	22	47
CC(C)c1ccc(OCC(=O)NC(=S)Nc2ccc3c4c(cccc24)CC3)cc1	30*	5	14	2	23
CCCCCCCCN1C(=O)[C@@H](CC(=O)N2CCOCC2)C[C@@]2(C(=O)OC)C1=C[C@H](C1CCCC1)O[C@@H]2C	nt	nt	-2	nt	-44
Cc1ccc(C(=O)O)c(C(=O)Nc2nc3ccccc3s2)c1	9	-8	2	13	-22
NC(N)=NC(N)=Nc1cccc2ccccc12	-5	-3	3	1	-2
CC(C)Oc1cccc(C(=O)C2CCCN(Cc3cnc(N4CCCC4)s3)C2)c1 (configuration not stated)	-2	-11	31	1	-26
CC1=NOC(=O)/C1=C\c1ccc(-c2ccc(Br)cc2C(=O)O)o1	-1	12	2	2	6
CC(C)(C)N(Cc1nc(-c2ccccc2)no1)C(=O)c1ccc2c(c1)OCO2	-4	7	-2	-1	-54
O=[N+]([O-])/C=C\c1ccc(N2CCCC2)c(F)c1	34*	-23	nt	41*	nt
CN(Cc1ccccc1)C(=O)C1(C)CCN1C(=O)Cc1ccc(Cl)cc1Cl (configuration not stated)	-5	4	0	2	-12
COc1ccc(C2(O)CCN(CC(=O)Nc3nc(-c4ccccc4)cs3)CC2)cc1	14	-16	13	11	51*
CC(C)(C)C(=O)NC(=S)NNC(=O)C(c1ccccc1)c1ccccc1	76*	-43	nt	154*	nt
